Laboratory results: article PMC2196149 (The Journal of Experimental Medicine, 1997)
Primed or numbered codes have the meaning given here. No end group written: not given here. *: point of attachment. IASA″ = iodo-4-azidosalicylic acid, on the N-terminus in place of PbCS S-252; Benzoyl(4-N3) = [N-]=[N+]=Nc1ccc(C(=O)*)cc1; IASA = iodo-4-azidosalicylic acid

Assays:
[1] = system: seven IASA-YIPSAEK(ABA)I-specific CTL clones; assay: 51Cr release cytolytic assay, P815 targets, seven CTL clones; assay type: cell-based, mice; conditions: clones S1, S4, S14, S15, S17, S18, T1; 51Cr-labeled P815 targets; wt = 1 (Fig. 3 A)
TCR on CTL S17 = assay: TCR-ligand dissociation, clone S17; assay type: binding, mice; conditions: preliminary, unpublished results
TCR on CTL T1 = assay: TCR-ligand dissociation, clone T1; assay type: binding, mice; conditions: preliminary, unpublished results
[2] = system: S15 CTL / A20 Fas^− cells; assay: 51Cr release cytolytic assay, A20 Fas^− targets, clone S15; assay type: cell-based, mice; conditions: 51Cr-labeled A20 Fas^− cells, E/T 3:1, 8 h; representative experiment (Fig. 4 B)
Outline: (§1)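 Murine H-2Kd-restricted CTL clone specific for a photoreactive derivative of a Plasmodium berghei circumsporozoite 252–260 peptide. Targets are 51Cr-labeled A20 B lymphoma cells or their Fas-lacking variant, 2 × 10^3/well, in threefold dilutions of peptide derivative in DMEM + 5% FCS + 10 mM Hepes. CTL (6 × 10^3/well) added after 15 min; 8 h at 37°C. Supernatant 51Cr counted. Specific lysis = 100 × (experimental − spontaneous)/(total − spontaneous).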

S15 CTL / A20 cells = assay: 51Cr release cytolytic assay, A20 targets, clone S15; assay type: cell-based, mice; conditions: 51Cr-labeled A20 cells, E/T 3:1, 8 h; representative experiment (Fig. 4 A)
Outline: as §1

S15 CTL = assay: 51Cr release cytolytic assay, P815 targets, clone S15; assay type: cell-based, mice; conditions: 51Cr-labeled P815 targets; partial recognition
Outline: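 Cloned CTL are tested on 51Cr-labeled P815 mastocytoma targets (DMEM, 5% FCS, 10 mM Hepes), 2 × 10^3/well, with threefold dilutions of peptide derivative. CTL (6 × 10^3/well) added after 15 min; 4 h at 37°C. Supernatant 51Cr measured. Specific lysis = 100 × (experimental − spontaneous)/(total − spontaneous release).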

S14 CTL = assay: inhibition of recognition of photocross-linked IASA-YIPSAEK; assay type: cell-based, mice; conditions: P815 cells photocross-linked with suboptimal IASA-YIPSAEK(ABA)I (Fig. 5 B)
TCR on CTL S4 = assay: TCR-ligand dissociation, clone S4; assay type: binding, mice; conditions: preliminary, unpublished results

For S256A ({IASA″}-YIPAAEK(Benzoyl(4-N3))I), the “normalized relative antigenic activities over seven CTL clones” value (from here on “normalized relative antigenic activities”) [1] was 0.1 to 6 and the “dissociation of ligand from TCR compared with wild-type ligand” value (TCR on CTL S17) was “faster”.

With “P255S ({IASA}-YISSAEK(Benzoyl(4-N3))I; not fully specified)” the “dissociation of ligand from TCR compared with wild-type ligand” value (TCR on CTL S17) was “considerably slower”.

In the case of “P255A ({IASA}-YIASAEK(Benzoyl(4-N3))I; not fully specified)”, the “dissociation of ligand from TCR compared with wild-type ligand” value (TCR on CTL T1) is reported as “faster” and the “normalized relative antigenic activities” value [1] is reported as 0.1 to 6.

For IASA-YIPSAEK(ASA)I [K259(ASA)], the “concentration for half-maximal lysis of A20 Fas^− cells by S15 CTL” value [2] was “not detectably lysed”, the “specific lysis at half-maximum, A20 cells, S15 CTL” value (S15 CTL / A20 cells) was 13% and the “normalized relative antigenic activities” value [1] was “efficiently recognized by all clones, except by clone S15”. For the same substance, the “plateau of specific lysis, S15 CTL” value (S15 CTL) was at most 30%.

In the case of IASA-YIPSAEK(IASA)I, the “plateau of specific lysis, S15 CTL” value (S15 CTL) is reported as “even lower plateau of lysis”.

In the case of “P255L ({IASA}-YILSAEK(Benzoyl(4-N3))I; not fully specified)”, the “concentration required for maximal inhibition relative to K259(BA), S14 CTL” value (S14 CTL) is reported as about 10 fold.

In the case of E258A ({IASA}-YIPSAAK(Benzoyl(4-N3))I), the “dissociation of ligand from TCR compared with wild-type ligand” value (TCR on CTL S4) is reported as “considerably slower”.

For I254A ({IASA}-YAPSAEK(Benzoyl(4-N3))I), the “normalized relative antigenic activities” value [1] was 0.1 to 6.
